Test results published in ChEMBL document CHEMBL2346503, “Synthesis and evaluation of novel (18)F-labeled spirocyclic piperidine derivatives as σ1 receptor ligands for positron emission tomography imaging” (J Med Chem, 2013).

What was measured:
Intestine [1] = assay: Biodistribution in ICR mouse intestine assessed per organ at 370 kBq, iv after 30 mins by gamma-counting analysis; assay type: ADME, organism-based; settings: in vivo, 0.5 h
Method in brief: (§1)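 Male ICR mice (n = 5) got 370 kBq iv in 0.1 mL saline and were decapitated at 2, 30, 60 or 120 min. Whole intestine was γ-counted and expressed as percent injected dose per organ, decay-corrected, mean ± SD.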

Liver [2] = assay: Biodistribution in ICR mouse liver at 370 kBq, iv after 30 mins by gamma-counting analysis; assay type: ADME, organism-based; settings: in vivo, 0.5 h
Method in brief: (§2)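 Male ICR mice (n = 5 per group) got 370 kBq tracer in 0.1 mL saline by iv injection. They were decapitated at 2, 30, 60 or 120 min, and organs were weighed and γ-counted. %ID/g was found against diluted aliquots of the injected dose, decay-corrected, and given as mean ± SD.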

Kidney [3] = assay: Biodistribution in ICR mouse kidney at 370 kBq, iv after 120 mins by gamma-counting analysis; assay type: ADME, organism-based; settings: in vivo, 2 h; method in brief: as §2
[4] = Ratio of drug uptake from ICR mouse brain to blood after 2 mins; assay type: ADME, tissue-based; settings: brain and blood
Brain [5] = assay: Biodistribution in ICR mouse brain at 370 kBq, iv after 30 mins by gamma-counting analysis; assay type: ADME, organism-based; settings: in vivo, 0.5 h; method in brief: as §2
Blood [6] = assay: Biodistribution in ICR mouse blood at 370 kBq, iv after 60 mins by gamma-counting analysis in presence of haloperidol relative to control; assay type: ADME, organism-based; settings: in vivo, 1 h
Method in brief: (§3)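 Male ICR mice (n = 5) got saline or haloperidol (0.1 mL, 1.0 mg/kg) via tail vein 5 min before 370 kBq tracer iv. Tissues were taken 60 min later and γ-counted as %ID/g (intestine as %ID/organ). Control and blocked groups were compared by two-tailed independent Student's t test, p ≤ 0.05.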

Blood [7] = assay: Biodistribution in ICR mouse blood at 370 kBq, iv after 60 mins by gamma-counting analysis; assay type: ADME, organism-based; settings: in vivo, 1 h; method in brief: as §2
Kidney [8] = assay: Biodistribution in ICR mouse kidney at 370 kBq, iv after 60 mins by gamma-counting analysis in presence of haloperidol relative to control; assay type: ADME, organism-based; settings: in vivo, 1 h; method in brief: as §3
Heart [9] = assay: Biodistribution in ICR mouse heart at 370 kBq, iv after 60 mins by gamma-counting analysis; assay type: ADME, organism-based; settings: in vivo, 1 h; method in brief: as §2
Bone [10] = assay: Biodistribution in ICR mouse bone at 370 kBq, iv after 60 mins by gamma-counting analysis in presence of haloperidol relative to control; assay type: ADME, organism-based, Bone element; settings: in vivo, 1 h; method in brief: as §3
Bone [11] = assay: Biodistribution in ICR mouse bone at 370 kBq, iv after 2 mins by gamma-counting analysis; assay type: ADME, organism-based, Bone element; settings: in vivo; method in brief: as §2
Brain [12] = assay: Biodistribution in ICR mouse brain at 370 kBq, iv after 120 mins by gamma-counting analysis; assay type: ADME, organism-based; settings: in vivo, 2 h; method in brief: as §2
Liver [13] = assay: Biodistribution in ICR mouse liver at 370 kBq, iv after 2 mins by gamma-counting analysis; assay type: ADME, organism-based; settings: in vivo; method in brief: as §2
Intestine [14] = assay: Biodistribution in ICR mouse intestine assessed per organ at 370 kBq, iv after 120 mins by gamma-counting analysis; assay type: ADME, organism-based; settings: in vivo, 2 h; method in brief: as §1
Heart [15] = assay: Biodistribution in ICR mouse heart at 370 kBq, iv after 120 mins by gamma-counting analysis; assay type: ADME, organism-based; settings: in vivo, 2 h; method in brief: as §2
Blood [16] = assay: Biodistribution in ICR mouse blood at 370 kBq, iv after 2 mins by gamma-counting analysis; assay type: ADME, organism-based; settings: in vivo; method in brief: as §2
Brain [17] = assay: Biodistribution in ICR mouse brain at 370 kBq, iv after 2 mins by gamma-counting analysis; assay type: ADME, organism-based; settings: in vivo; method in brief: as §2
Heart [18] = assay: Biodistribution in ICR mouse heart at 370 kBq, iv after 60 mins by gamma-counting analysis in presence of haloperidol relative to control; assay type: ADME, organism-based; settings: in vivo, 1 h; method in brief: as §3
Bone [19] = assay: Biodistribution in ICR mouse bone at 370 kBq, iv after 60 mins by gamma-counting analysis; assay type: ADME, organism-based, Bone element; settings: in vivo, 1 h; method in brief: as §2
Heart [20] = assay: Biodistribution in ICR mouse heart at 370 kBq, iv after 2 mins by gamma-counting analysis; assay type: ADME, organism-based; settings: in vivo; method in brief: as §2
Lung = assay: Biodistribution in ICR mouse lung at 370 kBq, iv after 60 mins by gamma-counting analysis in presence of haloperidol relative to control; assay type: ADME, organism-based; settings: in vivo, 1 h
Method in brief: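 Male ICR mice, n = 5 per group, received saline (0.1 mL) or haloperidol (0.1 mL, 1.0 mg/kg) via tail vein 5 min before the radiotracer (370 kBq, 0.1 mL, iv). Killed by decapitation at 60 min. Tissues were excised, weighed and gamma-counted. Values are % ID/g (stomach as % ID/organ) and percent change versus saline controls, compared by two-tailed independent Student's t test, p ≤ 0.05.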

Intestine [21] = assay: Biodistribution in ICR mouse intestine assessed per organ at 370 kBq, iv after 60 mins by gamma-counting analysis in presence of haloperidol relative to control; assay type: ADME, organism-based; settings: in vivo, 1 h; method in brief: as §3
Liver [22] = assay: Metabolic stability in ICR mouse liver assessed as retention time at 18.5 MBq, iv by HPLC analysis; assay type: ADME, organism-based; settings: in vivo
Method in brief: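 Male ICR mice given radiotracer iv (18.5 MBq, 0.2 mL), killed at 30 min. Brain and liver were homogenized in ice-cold PBS (0.01 M, pH 7.4) and extracted with ice-cold MeCN. Supernatants were filtered, concentrated and analysed by radio-HPLC on a C18 column, acetonitrile/water with 0.1% TFA (45:55), 1 mL/min.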

[23] = Stability of the compound in mouse plasma at 37 degC up to 4 hrs; assay type: ADME, cell-free
Method in brief: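 The radiotracer (3.7 MBq in 100 μL water) was added to 1 mL of freshly prepared murine plasma and incubated at 37 °C for 4 h. Radiochemical purity was assayed by HPLC at 1, 2 and 4 h.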

Hypothalamus = assay: Drug uptake in Sprague-Dawley rat hypothalamus at 12.2 MBq, iv after 60 mins by autoradiography; assay type: ADME, organism-based; settings: in vivo, 1 h
Method in brief: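 [¹⁸F]-labelled tracer (0.2 mL, 12.2 MBq) given intravenously to conscious Sprague-Dawley rats (n = 3). Each rat was killed by cervical dislocation 60 min after injection. The brain was removed and frozen in liquid nitrogen, and 20 μm coronal sections were cut on a cryostat for ex vivo autoradiography of regional radioactivity.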

Brain [24] = assay: Biodistribution in ICR mouse brain assessed as reduction in radiotracer uptake at 370 kBq, iv after 60 minutes by gamma-counting analysis in presence of fluvoxamine; assay type: ADME, organism-based; settings: in vivo, 1 h
Method in brief: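 Male ICR mice got saline or a blocker (haloperidol, (S)-(−)-raclopride, fluvoxamine or tamoxifen; 0.1 mL, 2.2 μmol/kg) via tail vein 5 min before 370 kBq tracer iv. Brain was γ-counted at 60 min and compared with saline controls by two-tailed Student's t test, p ≤ 0.05.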

Rattus norvegicus = assay: Biodistribution in Sprague-Dawley rat internal capsule at 23 MBq, iv after 60 mins by microPET imaging/CT study in presence of haloperidol; assay type: ADME, organism-based; settings: in vivo, 1 h
Method in brief: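 Sprague-Dawley rats under isoflurane (1.5–2.5%) in oxygen received 23 MBq radiotracer (0.2 mL saline) via tail vein. Blocking animals were pre-injected with haloperidol (0.2 mL, 1 mg/kg) 5 min before the tracer. MicroPET emission was acquired for 30 min starting 60 min post-injection, followed by a 5 min CT scan; images were summed over 60–90 min.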

Heart [25] = assay: Biodistribution in ICR mouse heart assessed as reduction in radiotracer uptake at 370 kBq, iv after 60 minutes by gamma-counting analysis in presence of SA4503 relative to control; assay type: ADME, organism-based; parameters: scale not given: the % may be the effect or the level left; settings: in vivo, 1 h
Method in brief: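 Male ICR mice got saline or SA4503 (0.1 mL; 2, 5, 10 or 2.2 μmol/kg) via tail vein 5 min before 370 kBq tracer (0.1 mL) iv. They were decapitated at 60 min and tissues γ-counted. Percent change was taken against saline controls, with two-tailed Student's t test, p ≤ 0.05.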

| Drug uptake (Intestine [1]) [%ID] | Drug uptake (Liver [2]) [% ID/g] | Drug uptake (Kidney [3]) [% ID/g] | Kp at 2 min [4] | Drug uptake (Brain [5]) [% ID/g] | Drug uptake (Blood [6]) [%] | Drug uptake (Blood [7]) [% ID/g] | Drug uptake (Kidney [8]) [%] | Drug uptake (Heart [9]) [% ID/g] | Drug uptake (Bone [10]) [%] | Drug uptake (Bone [11]) [% ID/g] | Drug uptake (Brain [12]) [% ID/g] | Drug uptake (Liver [13]) [% ID/g] | Drug uptake (Intestine [14]) [%ID] | Drug uptake (Heart [15]) [% ID/g] | Drug uptake (Blood [16]) [% ID/g] | Drug uptake (Brain [17]) [% ID/g] | Drug uptake (Heart [18]) [%] | Drug uptake (Bone [19]) [% ID/g] | Drug uptake (Heart [20]) [% ID/g] | Compound | other results |
| --- | --- | --- | --- | --- | --- | --- | --- | --- | --- | --- | --- | --- | --- | --- | --- | --- | --- | --- | --- | --- | --- |
| 6.72 | 8.67 | 3.96 | 2.9 | 5.2 | 17 | 3.35 | 11 | 3.43 | -26 | 3.38 | 3.91 | 5.83 | 4.04 | 3.25 | 1.97 | 5.79 | 17 | 4.51 | 7.69 | [18F]CCOCCOCCOc1ccc(CN2CCC3(CC2)OCc2ccccc23)cc1 | Drug uptake (Lung): 6%; Drug uptake (Intestine [21]): 30% |
| 8.02 | 15.3 | 9.55 | 4.7 | 9.32 | 352 | 0.8 | -47 | 10.74 | 18 | 2.74 | 8.99 | 8.46 | 7.17 | 8.54 | 1.71 | 8.07 | -61 | 4.27 | 21.71 | [18F]CCOc1ccc(CN2CCC3(CC2)OCc2ccccc23)cc1 | Retention_time (Liver [22]): 7.72 min; Stability [23]: Stable; Drug uptake (Hypothalamus): Active; Drug uptake (Brain [24]): Active; Drug uptake (Rattus norvegicus): Active; Activity (Heart [25]): 60%; Drug uptake (Lung): -76%; Drug uptake (Intestine [21]): -7% |
